ChEMBL document CHEMBL1629544, “Inhibitors of strand transfer that prevent integration and inhibit human T-cell leukemia virus type 1 early replication” (Antimicrob Agents Chemother, 2008)
Calls of active or inactive are those of the source. The calls are words filed in the database; no cut-off is given here.

Experiments:
[1] = test system: Human T-cell leukemia virus type I; experiment: Inhibition of HTLV-1 integrase strand transfer activity at 2 uM
Procedure, shortened: (§1)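 Recombinant HTLV-1 integrase, expressed in E. coli BL21(DE3) and Ni-NTA purified. Donor was a 3′-recessed double-strand 54-bp HTLV-1 3′ LTR with synthetic target DNA, 1 pmol each oligonucleotide. Buffer: 25 mM HEPES pH 7.4, 10 mM β-mercaptoethanol, 10% glycerol, 7.5 mM MnCl₂. Incubated 60 min at 37°C. Products quantified by fluorescent PCR peak intensity, in triplicate; approximate IC50 by linear regression.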

[2] = test system: Human T-cell leukemia virus type I; experiment: Inhibition of HTLV-1 integrase strand transfer activity at 5 uM; procedure, shortened: as §1
[3] = test system: Human T-cell leukemia virus type I; experiment: Inhibition of HTLV-1 integrase strand transfer activity at 10 uM; procedure, shortened: as §1
[4] = Inhibition of HTLV-1 integrase strand transfer activity; set-up: species or system Human T-cell leukemia virus type I; procedure, shortened: as §1
PBMC [5] = experiment: Growth inhibition of human PBMC cells cocultured with irradiated HTLV-1 positive MT2 cells at 50 uM after 7 days; assay type: functional, cell-based
Procedure, shortened: (§2)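 PBMCs from HTLV-1-seronegative donors (Ficoll separation) were cocultured 5:1 with 60 Gy-irradiated HTLV-1-positive MT2 cells in RPMI 1640 with 100 U/ml IL-2. Compounds in DMSO were added at onset at final 0, 50, 100 or 250 μM, then at half the initial concentration on days 4, 7 and 10. Cells were counted on days 7, 14 and 21.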

PBMC [6] = experiment: Growth inhibition of human PBMC cells cocultured with irradiated HTLV-1 positive MT2 cells at 100 uM after 7 days; assay type: functional, cell-based; procedure, shortened: as §2
PBMC [7] = experiment: Growth inhibition of human PBMC cells cocultured with irradiated HTLV-1 positive MT2 cells at 250 uM after 7 days; assay type: functional, cell-based; procedure, shortened: as §2
PBMC [8] = experiment: Growth inhibition of human PBMC cells cocultured with irradiated HTLV-1 positive MT2 cells at 50 uM after 14 days; assay type: functional, cell-based; procedure, shortened: as §2
PBMC [9] = experiment: Growth inhibition of human PBMC cells cocultured with irradiated HTLV-1 positive MT2 cells at 100 uM after 14 days; assay type: functional, cell-based; procedure, shortened: as §2
PBMC [10] = experiment: Growth inhibition of human PBMC cells cocultured with irradiated HTLV-1 positive MT2 cells at 250 uM after 14 days; assay type: functional, cell-based; procedure, shortened: as §2
PBMC [11] = experiment: Growth inhibition of human PBMC cells cocultured with irradiated HTLV-1 positive MT2 cells at 50 uM after 21 days; assay type: functional, cell-based; procedure, shortened: as §2
PBMC [12] = experiment: Growth inhibition of human PBMC cells cocultured with irradiated HTLV-1 positive MT2 cells at 100 uM after 21 days; assay type: functional, cell-based; procedure, shortened: as §2
PBMC [13] = experiment: Growth inhibition of human PBMC cells cocultured with irradiated HTLV-1 positive MT2 cells at 250 uM after 21 days; assay type: functional, cell-based; procedure, shortened: as §2
[14] = Cytotoxic activity against human PBMC cells; assay type: cell-based
Procedure, shortened: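 Fresh uninfected PBMCs were cultured with various inhibitor concentrations, including 250, 500 and 1,000 μM, in three experiments per concentration. Cell viability was measured to derive CC50.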

PBMC [15] = experiment: Inhibition of HTLV-1 integrase strand transfer activity in PBMC cells at 100 uM measured on day 21; assay type: cell-based; settings: Human T-cell leukemia virus type I
PBMC [16] = experiment: Inhibition of HTLV-1 integrase strand transfer activity in PBMC cells at 50 uM measured on day 21; assay type: cell-based; settings: Human T-cell leukemia virus type I
[17] = test system: Human T-cell leukemia virus type I; experiment: Antiviral activity against HTLV-1 infected in PBMC cells cocultured with irradiated HTLV-1 positive MT2 cells assessed as decrease in […] load by RT-PCR; assay type: functional, organism-based
Procedure, shortened: (§3)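 Donor PBMCs were cocultured 5:1 with 60 Gy-irradiated MT2 cells plus IL-2, with compound (DMSO) at 0, 50 or 100 μM, redosed at half concentration on days 4, 7 and 10. DNA was extracted on day 7. Real-time quantitative PCR for tax with albumin normalization used 250 ng DNA per reaction, in triplicate. The untreated load was set to 100 units.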

[18] = test system: Human T-cell leukemia virus type I; experiment: Antiviral activity against HTLV-1 infected in PBMC cells cocultured with irradiated HTLV-1 positive MT2 cells assessed as decrease in […] load at 50 uM after 7 days by RT-PCR; assay type: functional, organism-based; procedure, shortened: as §3
[19] = test system: Human T-cell leukemia virus type I; experiment: Antiviral activity against HTLV-1 infected in PBMC cells cocultured with irradiated HTLV-1 positive MT2 cells assessed as decrease in […] load 100 uM after 7 days by RT-PCR; assay type: functional, organism-based; procedure, shortened: as §3

Row | SMILES | inhibition [1] | inhibition [2] | inhibition [3] | IC50 [4] [µM] | inhibition (PBMC [5]) | inhibition (PBMC [6]) | inhibition (PBMC [7]) | inhibition (PBMC [8]) | inhibition (PBMC [9]) | inhibition (PBMC [10]) | inhibition (PBMC [11]) | inhibition (PBMC [12]) | inhibition (PBMC [13]) | CC50 [14] [µM] | inhibition (PBMC [15]) | inhibition (PBMC [16]) | Activity [17] | Activity [18] | Activity [19]
1 | COc1cc(/C=C/c2ccc3ccc(C(=O)O)c(O)c3n2)cc(O)c1O | Active | Active | Active | 5.2 | Active | Active | Active | Active | Active | Active | Active | Active | Active |  |  |  |  |  | 
2 | O=C(O)C(=O)CC(=O)c1cccn1Cc1ccc(F)cc1 |  |  |  |  | Active | Active | Active | Active | Active | Active | Active | Active | Active | 520 | Active | Active |  |  | 
3 | O=C(O)c1ccc2ccc(/C=C/c3cc(O)c(O)c(O)c3)nc2c1O |  |  |  |  |  |  |  |  |  |  |  |  |  | 10.7 |  |  |  |  | 
4 | O=C(O)c1ccc2ccc(/C=C/c3ccc(O)c(O)c3)nc2c1O |  |  |  |  | Active | Active | Active | Active | Active | Active | Active | Active | Active |  |  |  | Active | Active | Active
5 | COc1cc(/C=C/c2ccc3ccc(C(=O)O)c(O)c3n2)cc(OC)c1O | Active | Active | Active | 7.2 | Active | Active | Active | Active | Active | Active | Active | Active | Active |  |  |  |  |  | 
6 | O=C(O)C(=O)CC(=O)c1cccc(Cc2ccccc2)c1 |  |  |  |  | Active | Active | Active | Active | Active | Active | Active | Active | Active | 220 |  |  | Active | Active | Active
